In ChEMBL document CHEMBL1687738, “Effect of Candida glabrata FKS1 and FKS2 mutations on echinocandin sensitivity and kinetics of 1,3-beta-D-glucan synthase: implication for the existing susceptibility breakpoint” (Antimicrob Agents Chemother, 2009):
Converted amounts (≈) assume the structure as drawn. Starred links: 1 amine or outer side, 2 acyl side, 3 side chain; linkers in the order of their positions; H or OH if unused. Positions of bridges follow the written chain, without caps; N, C: chain ends. Non-standard residues stand in square brackets, D forms with d. Residues, ends and D or L forms follow the SMILES beside them. *: point of attachment. hTyr(3S-OH,4S-OH,3'-OSO3H) = N[C@H](C(=O)O)[C@H](O)[C@@H](O)c1ccc(O)c(OS(=O)(=O)O)c1; pTerphenylCO(4''-OnC5H11) = CCCCCOc1ccc(-c2ccc(-c3ccc(C(=O)*)cc3)cc2)cc1; Orn(4R-OH,5R-OH) = O=C([C@H](C[C@@H](O)[C@@H](O)N[*:3])N[*:1])[*:2]; hTyr(3S-OH,4S-OH) = N[C@H](C(=O)O)[C@H](O)[C@@H](O)c1ccc(O)cc1; Pro(3S-OH,4S-Me) = C[C@H]1CN[C@H](C(=O)O)[C@H]1O; X1 = CCCCCOc1ccc(-c2cc(-c3ccc(C(=O)*)cc3)no2)cc1; Gln(3R-OH) = NC(=O)C[C@@H](O)[C@H](N)C(=O)O; Hyp = O=C(O)[C@@H]1C[C@@H](O)CN1

Key:
[1] = Inhibition of Candida glabrata isolate 42971 1,3-beta-D-glucan synthase Fks1p D632Y mutant/Fks2p R1377STOP mutant; set-up: species or system Nakaseomyces glabratus
Summary of the method: (§1)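 Cells grown in YPD broth at 35°C with vigorous shaking to early stationary phase. Membrane protein extracted and glucan synthase partially purified by product entrapment. Filtration polymerization assay measured [3H]glucose incorporation into product, started by adding enzyme. Echinocandin serial dilutions spanned 0.01–10,000 ng/ml, with 1% DMSO controls for anidulafungin. IC50 from variable-slope sigmoidal fit.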

Nakaseomyces glabratus [2] = assay: Antifungal activity against Candida glabrata isolate 5847 expressing Fks1p S629P mutant and wild type Fks2p by CLSI method; assay type: functional
Summary of the method: (§2)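 Broth microdilution MIC per CLSI M27-A3 in RPMI 1640 medium without serum. Caspofungin and micafungin stocks in sterile water; anidulafungin stock in 100% DMSO; stocks kept at −86°C.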

[3] = Inhibition of Candida glabrata ATCC 90030 wild type 1,3-beta-D-glucan synthase; set-up: species or system Nakaseomyces glabratus; summary of the method: as §1
Nakaseomyces glabratus [4] = assay: Antifungal activity against Candida glabrata isolate 5847 expressing Fks1p S629P mutant and wild type Fks2p by CLSI method in presence of 50% human serum; assay type: functional
Summary of the method: (§3)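 Broth microdilution MIC per CLSI M27-A3 in RPMI 1640 supplemented with 50% serum. Caspofungin and micafungin stocks in sterile water; anidulafungin stock in 100% DMSO; stocks kept at −86°C.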

Nakaseomyces glabratus [5] = assay: Antifungal activity against Candida glabrata isolate 3830 expressing wild type Fks1p and Fks2p S663P mutant by CLSI method; assay type: functional; summary of the method: as §2
Nakaseomyces glabratus [6] = assay: Antifungal activity against Candida glabrata isolate 21900 expressing Fks1p D632G mutant and wild type Fks2p by CLSI method; assay type: functional
Nakaseomyces glabratus [7] = assay: Antifungal activity against Candida glabrata ATCC 90030 expressing wild type Fks1p and Fks2p by CLSI method in presence of 50% human serum; assay type: functional; summary of the method: as §3
Nakaseomyces glabratus [8] = assay: Antifungal activity against Candida glabrata isolate 51916 expressing wild type Fks1p and Fks2p P667T mutant by CLSI method in presence of 50% human serum; assay type: functional; summary of the method: as §3
[9] = molecular target: 1,3-beta-glucan synthase component FKS1 (Candida glabrata, UniProt E2GKZ4, S629P); assay: Inhibition of Candida glabrata isolate 5847 1,3-beta-D-glucan synthase Fks1p S629P mutant/wild type Fks2p; set-up: species or system Nakaseomyces glabratus; summary of the method: as §1
Nakaseomyces glabratus [10] = assay: Antifungal activity against Candida glabrata isolate 3168 expressing wild type Fks1p and Fks2p by CLSI method in presence of 50% human serum; assay type: functional; summary of the method: as §3
1,3-beta-glucan synthase [11] = molecular target: 1,3-beta-glucan synthase (Candida glabrata, UniProt F5BCZ9, S663P); assay: Inhibition of Candida glabrata isolate 3830 1,3-beta-D-glucan synthase wild type Fks1p/Fks2p S663P mutant; set-up: species or system Nakaseomyces glabratus; summary of the method: as §1
Nakaseomyces glabratus [12] = assay: Antifungal activity against Candida glabrata isolate 234 expressing wild type Fks1p and Fks2p F659V mutant by CLSI method; assay type: functional; summary of the method: as §2
1,3-beta-glucan synthase [13] = molecular target: 1,3-beta-glucan synthase (Candida glabrata, UniProt F5BCZ9, F659S); assay: Inhibition of Candida glabrata isolate 41026 1,3-beta-D-glucan synthase wild type Fks1p/Fks2p F659S mutant; set-up: species or system Nakaseomyces glabratus; summary of the method: as §1
Nakaseomyces glabratus [14] = assay: Antifungal activity against Candida glabrata isolate 3168 expressing wild type Fks1p and Fks2p by CLSI method; assay type: functional; summary of the method: as §2
[15] = molecular target: 1,3-beta-glucan synthase component FKS1 (Candida glabrata, UniProt E2GKZ4, F625S); assay: Inhibition of Candida glabrata isolate 42997 1,3-beta-D-glucan synthase Fks1p F625S mutant/wild type Fks2p; set-up: species or system Nakaseomyces glabratus; summary of the method: as §1
Sequence of 1,3-beta-glucan synthase component FKS1 (Candida glabrata, UniProt E2GKZ4, F625S) (E2GKZ4 entry or part of it F625S): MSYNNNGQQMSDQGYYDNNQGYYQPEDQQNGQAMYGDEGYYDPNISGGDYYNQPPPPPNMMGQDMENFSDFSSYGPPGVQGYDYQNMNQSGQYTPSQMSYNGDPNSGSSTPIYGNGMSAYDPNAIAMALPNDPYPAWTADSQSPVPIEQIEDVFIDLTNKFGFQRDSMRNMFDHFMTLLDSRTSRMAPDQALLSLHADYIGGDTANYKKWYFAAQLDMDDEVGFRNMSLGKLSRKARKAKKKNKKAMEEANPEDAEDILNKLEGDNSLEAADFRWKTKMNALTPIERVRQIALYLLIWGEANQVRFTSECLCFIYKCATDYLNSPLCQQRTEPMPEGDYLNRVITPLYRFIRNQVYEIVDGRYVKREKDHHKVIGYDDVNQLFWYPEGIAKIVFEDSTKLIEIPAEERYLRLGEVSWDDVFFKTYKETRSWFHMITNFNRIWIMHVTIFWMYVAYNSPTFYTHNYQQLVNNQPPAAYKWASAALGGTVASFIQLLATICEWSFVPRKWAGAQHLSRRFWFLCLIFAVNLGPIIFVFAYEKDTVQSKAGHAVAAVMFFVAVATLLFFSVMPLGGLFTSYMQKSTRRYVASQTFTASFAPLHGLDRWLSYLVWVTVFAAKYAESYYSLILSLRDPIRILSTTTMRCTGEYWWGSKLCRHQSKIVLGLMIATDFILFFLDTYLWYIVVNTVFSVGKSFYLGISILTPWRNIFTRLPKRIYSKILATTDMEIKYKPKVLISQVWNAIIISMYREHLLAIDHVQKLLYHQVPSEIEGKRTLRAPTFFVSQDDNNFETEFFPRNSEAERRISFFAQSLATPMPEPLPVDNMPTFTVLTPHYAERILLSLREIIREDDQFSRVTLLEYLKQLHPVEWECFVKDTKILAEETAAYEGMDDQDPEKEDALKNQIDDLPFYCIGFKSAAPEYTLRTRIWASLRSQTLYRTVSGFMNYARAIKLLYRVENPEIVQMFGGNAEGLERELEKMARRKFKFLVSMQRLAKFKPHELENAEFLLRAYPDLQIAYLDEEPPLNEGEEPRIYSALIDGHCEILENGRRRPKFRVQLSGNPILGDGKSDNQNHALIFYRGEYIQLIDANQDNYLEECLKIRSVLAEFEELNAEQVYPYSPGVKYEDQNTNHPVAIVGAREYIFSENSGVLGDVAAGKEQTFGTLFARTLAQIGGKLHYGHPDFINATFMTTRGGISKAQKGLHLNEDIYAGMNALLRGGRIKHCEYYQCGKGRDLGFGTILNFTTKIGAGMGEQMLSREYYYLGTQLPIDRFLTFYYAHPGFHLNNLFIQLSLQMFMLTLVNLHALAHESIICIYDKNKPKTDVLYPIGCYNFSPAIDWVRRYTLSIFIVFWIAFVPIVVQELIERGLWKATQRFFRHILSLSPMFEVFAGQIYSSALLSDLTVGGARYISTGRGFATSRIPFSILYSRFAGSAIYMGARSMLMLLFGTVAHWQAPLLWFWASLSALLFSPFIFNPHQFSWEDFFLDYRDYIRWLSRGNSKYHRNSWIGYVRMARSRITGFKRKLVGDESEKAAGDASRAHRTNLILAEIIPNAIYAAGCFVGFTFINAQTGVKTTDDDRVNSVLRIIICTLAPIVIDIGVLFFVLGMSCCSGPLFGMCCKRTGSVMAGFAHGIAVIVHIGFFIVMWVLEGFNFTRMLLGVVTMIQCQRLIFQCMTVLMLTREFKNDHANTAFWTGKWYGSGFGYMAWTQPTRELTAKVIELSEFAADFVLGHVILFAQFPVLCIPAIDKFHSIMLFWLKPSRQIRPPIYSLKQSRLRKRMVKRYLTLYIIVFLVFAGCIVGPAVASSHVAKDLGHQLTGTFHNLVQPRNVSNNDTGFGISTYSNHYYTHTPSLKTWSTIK

Sequence of 1,3-beta-glucan synthase component FKS1 (Candida glabrata, UniProt E2GKZ4, S629P) (E2GKZ4 entry or part of it S629P): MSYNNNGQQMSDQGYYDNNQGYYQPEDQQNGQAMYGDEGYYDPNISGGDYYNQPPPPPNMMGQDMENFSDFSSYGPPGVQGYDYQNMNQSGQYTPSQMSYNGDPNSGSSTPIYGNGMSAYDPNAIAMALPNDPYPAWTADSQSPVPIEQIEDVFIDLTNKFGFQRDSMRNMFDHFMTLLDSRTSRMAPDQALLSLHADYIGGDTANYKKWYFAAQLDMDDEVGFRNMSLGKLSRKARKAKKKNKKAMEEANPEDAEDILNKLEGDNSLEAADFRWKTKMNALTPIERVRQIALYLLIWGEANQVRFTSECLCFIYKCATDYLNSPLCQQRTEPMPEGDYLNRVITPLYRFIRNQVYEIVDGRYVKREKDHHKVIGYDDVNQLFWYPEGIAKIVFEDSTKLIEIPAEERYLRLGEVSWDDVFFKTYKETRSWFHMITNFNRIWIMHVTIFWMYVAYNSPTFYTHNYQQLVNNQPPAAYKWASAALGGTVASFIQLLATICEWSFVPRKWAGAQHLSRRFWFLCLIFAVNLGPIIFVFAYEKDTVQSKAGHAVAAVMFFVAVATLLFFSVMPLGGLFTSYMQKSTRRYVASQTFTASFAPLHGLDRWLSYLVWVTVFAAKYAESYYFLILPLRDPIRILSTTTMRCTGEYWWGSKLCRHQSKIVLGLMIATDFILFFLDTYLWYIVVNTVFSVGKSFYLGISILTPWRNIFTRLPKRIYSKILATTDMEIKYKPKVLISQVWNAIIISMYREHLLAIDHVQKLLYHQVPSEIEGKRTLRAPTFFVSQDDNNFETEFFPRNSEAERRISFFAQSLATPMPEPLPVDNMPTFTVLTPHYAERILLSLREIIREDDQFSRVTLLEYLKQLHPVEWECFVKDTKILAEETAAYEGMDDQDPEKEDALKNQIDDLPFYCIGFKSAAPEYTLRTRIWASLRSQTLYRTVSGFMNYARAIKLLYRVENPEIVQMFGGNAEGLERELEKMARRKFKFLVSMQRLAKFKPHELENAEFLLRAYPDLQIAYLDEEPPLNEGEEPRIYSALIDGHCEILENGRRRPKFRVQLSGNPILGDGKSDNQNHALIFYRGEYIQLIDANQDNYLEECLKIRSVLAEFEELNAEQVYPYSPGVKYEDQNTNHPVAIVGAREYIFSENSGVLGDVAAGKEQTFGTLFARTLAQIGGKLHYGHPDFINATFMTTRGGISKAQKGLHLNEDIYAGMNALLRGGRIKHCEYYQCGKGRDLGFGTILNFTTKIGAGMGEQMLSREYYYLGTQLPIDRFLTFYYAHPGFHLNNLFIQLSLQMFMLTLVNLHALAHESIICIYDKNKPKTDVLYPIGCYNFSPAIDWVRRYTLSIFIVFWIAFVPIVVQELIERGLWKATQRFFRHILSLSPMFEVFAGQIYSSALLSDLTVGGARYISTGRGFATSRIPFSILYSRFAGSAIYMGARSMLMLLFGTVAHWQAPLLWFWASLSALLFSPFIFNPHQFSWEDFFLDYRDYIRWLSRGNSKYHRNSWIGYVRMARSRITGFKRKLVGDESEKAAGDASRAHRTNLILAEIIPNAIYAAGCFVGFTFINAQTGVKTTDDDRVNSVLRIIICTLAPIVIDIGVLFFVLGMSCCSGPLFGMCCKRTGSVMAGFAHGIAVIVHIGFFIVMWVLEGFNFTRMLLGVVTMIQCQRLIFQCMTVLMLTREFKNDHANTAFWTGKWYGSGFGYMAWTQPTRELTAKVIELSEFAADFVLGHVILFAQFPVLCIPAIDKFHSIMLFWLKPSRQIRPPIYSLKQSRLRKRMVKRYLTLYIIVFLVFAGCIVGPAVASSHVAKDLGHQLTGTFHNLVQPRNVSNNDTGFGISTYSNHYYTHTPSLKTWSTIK

Structure (SMILES) | IC50 [1] [µg/mL] | MIC (Nakaseomyces glabratus [2]) [µg/mL] | IC50 [3] [µg/mL] | MIC (Nakaseomyces glabratus [4]) [µg/mL] | MIC (Nakaseomyces glabratus [5]) [µg/mL] | MIC (Nakaseomyces glabratus [6]) [µg/mL] | MIC (Nakaseomyces glabratus [7]) [µg/mL] | MIC (Nakaseomyces glabratus [8]) [µg/mL] | IC50 [9] [nM] | MIC (Nakaseomyces glabratus [10]) [µg/mL] | IC50 (1,3-beta-glucan synthase [11]) [nM] | MIC (Nakaseomyces glabratus [12]) [µg/mL] | IC50 (1,3-beta-glucan synthase [13]) [nM] | MIC (Nakaseomyces glabratus [14]) [µg/mL] | IC50 [15] [nM]
CCCCCOc1ccc(-c2ccc(-c3ccc(C(=O)N[C@H]4C[C@@H](O)[C@@H](O)NC(=O)[C@@H]5[C@@H](O)[C@@H](C)CN5C(=O)[C@H]([C@@H](C)O)NC(=O)[C@H]([C@H](O)[C@@H](O)c5ccc(O)cc5)NC(=O)[C@@H]5C[C@@H](O)CN5C(=O)[C@H]([C@@H](C)O)NC4=O)cc3)cc2)cc1 [ANIDULAFUNGIN] ({pTerphenylCO(4''-OnC5H11)}-[Orn(4R-OH,5R-OH)]T[Hyp][hTyr(3S-OH,4S-OH)]T[Pro(3S-OH,4S-Me)]; lactam 1-C) | 2.5435 (≈ 2.23 µM) | 4 (≈ 3.51 µM) | 0.00191 (≈ 0.00168 µM) | 8 | 1 (≈ 0.877 µM) | 1 (≈ 0.877 µM) | 0.5 | 8 | 3380 | 0.5 | 3510 | 1 (≈ 0.877 µM) | 753 | 0.03 (≈ 0.0263 µM) | 97
CC[C@H](C)C[C@H](C)CCCCCCCCC(=O)N[C@H]1C[C@@H](O)[C@@H](NCCN)NC(=O)[C@@H]2[C@@H](O)CCN2C(=O)[C@H]([C@H](O)CCN)NC(=O)[C@H]([C@H](O)[C@@H](O)c2ccc(O)cc2)NC(=O)[C@@H]2C[C@@H](O)CN2C(=O)[C@H]([C@@H](C)O)NC1=O [CASPOFUNGIN] | 5.2485 (≈ 4.8 µM) | 8 (≈ 7.32 µM) | 0.00192 (≈ 0.00176 µM) | 8 | 16 (≈ 14.6 µM) | 4 (≈ 3.66 µM) | 0.12 | 8 | 4560 | 0.12 | 4680 | 4 (≈ 3.66 µM) | 973 | 0.06 (≈ 0.0549 µM) | 638
CCCCCOc1ccc(-c2cc(-c3ccc(C(=O)N[C@H]4C[C@@H](O)[C@@H](O)NC(=O)[C@@H]5[C@@H](O)[C@@H](C)CN5C(=O)[C@H]([C@H](O)CC(N)=O)NC(=O)[C@H]([C@H](O)[C@@H](O)c5ccc(O)c(OS(=O)(=O)O)c5)NC(=O)[C@@H]5C[C@@H](O)CN5C(=O)[C@H]([C@@H](C)O)NC4=O)cc3)no2)cc1 [MICAFUNGIN] (X1-[Orn(4R-OH,5R-OH)]T[Hyp][hTyr(3S-OH,4S-OH,3'-OSO3H)][Gln(3R-OH)][Pro(3S-OH,4S-Me)]; lactam 1-C) | 0.4134 (≈ 0.325 µM) | 2 (≈ 1.57 µM) | 0.00071 (≈ 0.000559 µM) | 8 | 1 (≈ 0.787 µM) | 0.5 (≈ 0.394 µM) | 0.25 | 4 | 673 | 0.5 | 2020 | 1 (≈ 0.787 µM) | 840 | 0.06 (≈ 0.0472 µM) | 99.4
